Source: PubChem BioAssay (The Scripps Research Institute Molecular Screening Center)
The list is not random: actives were taken first. Their share in the collection is about 4%.
CHO parental Ca – ATP-evoked calcium signal inhibitors, parental CHO, primary screen, counter-screen for OX1R antagonist project, cell-based, fluorescence, Fluo-8 calcium dye; parental CHO-K1, ATP-induced calcium, Fluo-8 fluorescence; inhibition, % at 5.6 µM; 330,000 compounds, 0.63% hits;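 active means inhibition above that plate's mean sample inhibition plus 3 SD, cut at about 26% in these data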
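Material: Parental CHO cells | Reagent: ATP | Compound dosing: Single nominal dose of 5.6 µM per compound | Detection: Intracellular calcium via Fluo-8 no-wash fluorescent dye | Read-out: % inhibition of ATP-induced calcium mobilization | Benchmarks: Low control ATP plus DMSO, high control DMSO only | Replicates: Singlicate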
TAAR1 agonist – human TAAR1 agonists, primary screen, Fluo-8 calcium fluorescence, CHO RD-HGA16 cells; Trace amine-associated receptor 1 (Homo sapiens), Q96RJ0; vehicle wells 0%, saturating PEA agonist 100%; activation, % at 3 µM; 360,000 compounds, 0.99% hits;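 active means activation above the mean activation of all test compounds in the run plus 3 SD, cut at about 38% in these data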
Target sequence (Q96RJ0 whole entry, looked up): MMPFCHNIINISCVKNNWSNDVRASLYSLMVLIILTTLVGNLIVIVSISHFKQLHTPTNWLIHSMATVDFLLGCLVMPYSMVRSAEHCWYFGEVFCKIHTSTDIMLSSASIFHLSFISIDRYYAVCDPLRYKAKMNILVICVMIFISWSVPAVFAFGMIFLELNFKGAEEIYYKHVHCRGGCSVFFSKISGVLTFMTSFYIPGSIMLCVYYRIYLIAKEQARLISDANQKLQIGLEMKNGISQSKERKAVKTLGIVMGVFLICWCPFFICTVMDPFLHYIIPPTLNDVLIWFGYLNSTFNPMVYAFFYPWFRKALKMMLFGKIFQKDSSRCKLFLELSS
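Assay system: CHO-derived RD-HGA16 cells with stable Gα16 and human TAAR1; timing: 17-24 h seeding, 75 min 37 °C dye, 30 min RT; read-out: % activation from peak over basal fluorescence ratio, DMSO-to-PEA scaled; measured by: kinetic Fluo-8 calcium fluorescence; benchmarks: low control DMSO, high control PEA (EC100); doses: 3 µM single concentration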
OX1R antag-1 – OX1R (HCRTR1) antagonists, primary screen, fluorescence, CHO/OX1R cells, Fluo-8 calcium, orexin A | inhibition, % at 5 µM | Fluo-8 calcium fluorescence | AID 434989, 2010 | 330,000 compounds, 0.43% hits | Orexin/Hypocretin receptor type 1 (Homo sapiens), O43613;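 active means inhibition above its plate's threshold, mean inhibition of all tested compounds on the plate plus 3 SD, cut at about 37% in these data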
OX1R antag-2 – antagonists of human orexin 1 receptor (OX1R) | Orexin/Hypocretin receptor type 1 (Homo sapiens), O43613 | OX1R-expressing cells, FRET antagonist read-out | inhibition, % at 6.6 µM | 330,000 compounds, 1.8% hits | AID 485270, 2010; in the data active means inhibition mostly above about 38%, no sharp cut-off; inactive means mostly below about 40%
TAAR1 antag – human TAAR1 antagonists, primary screen, Fluo-8 calcium fluorescence, CHO RD-HGA16 cells. AID 624466, 2012. antagonist. inhibition, % at 3 µM. 360,000 compounds, 1.5% hits. Trace amine-associated receptor 1 (Homo sapiens), Q96RJ0;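 active means inhibition above a per-plate cutoff, the mean inhibition of test compounds on that plate plus 3 SD, cut at about 49% in these data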
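System: RD-HGA16 CHO cells with stable hTAAR1 and Gα16 | Probe or stimulus: EC80 β-phenethylamine stimulus | Dosing: 3 µM, single point | Times: Dye loading 75 min at 37 °C, then 30 min room temperature | Measured by: Fluo-8 calcium-sensitive fluorescence | Read-out basis: % inhibition of agonist calcium response | Replicates: n of 1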
Hits are given with their value.

`O=C(Nc1ccccc1)OCCN1CCOCC1` gave TAAR1 agonist inactive and TAAR1 antag inactive.
C=CCC[C@@H](Cc1ccc(F)cc1)C(=O)OC[C@H](Cc1c[nH]c2ccccc12)NC(=O)[C@@H](CC=C)CC(=O)N[C@H](CO)Cc1ccccc1 was read as CHO parental Ca inactive, TAAR1 agonist inactive, OX1R antag-1 inactive, OX1R antag-2 inactive and TAAR1 antag 55.
Screening COc1ccc(CNC(=O)C(c2ccco2)N(C(=O)Cc2cccs2)c2cccnc2)cc1 (stereo not drawn) returned CHO parental Ca inactive, TAAR1 agonist inactive, OX1R antag-1 inactive, OX1R antag-2 inactive and TAAR1 antag inactive.
For CC[n+]1cc(-c2ccccc2)nc(N2CCOCC2)n1 the results were CHO parental Ca inactive, TAAR1 agonist inactive, OX1R antag-1 inactive, OX1R antag-2 50.6 and TAAR1 antag inactive.
For CC1=CC2=NC(=O)/C(=C\c3cccn3CCOc3cc(C)ccc3C)C(=N)N2O1 the results were CHO parental Ca inactive, TAAR1 agonist inactive, OX1R antag-1 inactive, OX1R antag-2 inactive and TAAR1 antag inactive.
Cc1cc(NC(=O)/C=C/c2ccccc2Cl)no1 was read as CHO parental Ca inactive, TAAR1 agonist inactive, OX1R antag-1 inactive, OX1R antag-2 inactive and TAAR1 antag inactive.
For O=C(Nc1ccc2nc3ccccc3nc2c1)c1ccc(Br)cc1 the results were CHO parental Ca inactive, TAAR1 agonist inactive, OX1R antag-1 inactive, OX1R antag-2 inactive and TAAR1 antag inactive.
Cc1ccc(-c2c(C(=O)N/N=C/c3ccc(C)o3)nnn2-c2nonc2N)cc1 was read as CHO parental Ca inactive, TAAR1 agonist 43, OX1R antag-1 inactive, OX1R antag-2 inactive and TAAR1 antag inactive.
Screening O=C(Nc1cccc(-c2csc(-c3ccccc3)n2)c1)c1cccs1 returned CHO parental Ca inactive, TAAR1 agonist inactive, OX1R antag-1 inactive, OX1R antag-2 67 and TAAR1 antag inactive.
`O=c1cc(-c2c(F)c(F)c(F)c(F)c2F)oc2c(F)c(F)c(F)c(F)c12` gave CHO parental Ca 68, OX1R antag-1 43 and OX1R antag-2 45.
COC(=O)c1ccc(/C=N/NC(=O)CC(=O)NCc2cccnc2)cc1 was read as CHO parental Ca inactive, TAAR1 agonist inactive, OX1R antag-1 inactive, OX1R antag-2 inactive and TAAR1 antag inactive.
For Cc1ccc(S(=O)(=O)Nc2c(C)nn(C)c2C)c(C)c1 the results were CHO parental Ca inactive, TAAR1 agonist inactive, OX1R antag-1 inactive, OX1R antag-2 inactive and TAAR1 antag inactive.
Screening CCOC(=O)CC(C)(C)/C(C)=N/Nc1ccc([N+](=O)[O-])cc1[N+](=O)[O-] returned CHO parental Ca inactive, TAAR1 agonist inactive, OX1R antag-1 inactive, OX1R antag-2 54 and TAAR1 antag inactive.
For CC1CCN(C(=O)C(NS(=O)(=O)c2cccc3nsnc23)C(C)C)CC1 (stereo not drawn) the results were CHO parental Ca inactive, TAAR1 agonist inactive, OX1R antag-1 inactive, OX1R antag-2 43 and TAAR1 antag inactive.
Screening CC(=O)OCCNc1cc(Sc2nc3ccccc3[nH]2)c2nonc2c1[N+](=O)[O-] returned CHO parental Ca 48, TAAR1 agonist inactive, OX1R antag-1 inactive, OX1R antag-2 98 and TAAR1 antag inactive.
For CN1OC[C@@H]2CN(Cc3ccc4c(c3)OCO4)[C@H](c3ccc(-n4ccnc4)cc3)C[C@@H]21 the results were TAAR1 agonist inactive and TAAR1 antag inactive.
`O=C(CCN1C(=O)NC2(CCCC2)C1=O)Nc1ccc(-c2nc3ccccc3s2)cc1` gave CHO parental Ca inactive, TAAR1 agonist inactive, OX1R antag-1 inactive, OX1R antag-2 inactive and TAAR1 antag 68.
Screening O=C1NC(=Nc2ccccc2Cl)S/C1=C\c1cccc([N+](=O)[O-])c1O returned CHO parental Ca inactive, TAAR1 agonist inactive, OX1R antag-1 inactive, OX1R antag-2 inactive and TAAR1 antag inactive.
Screening CCN(C(=O)CC(C)C)c1nnc(Cn2nnc3ccccc32)s1 returned CHO parental Ca inactive, TAAR1 agonist inactive, OX1R antag-1 inactive, OX1R antag-2 inactive and TAAR1 antag inactive.
For Cc1ccc(C)c(-n2sc3ccc(F)cc3c2=O)c1 the results were CHO parental Ca 45.2, TAAR1 agonist 45.2, OX1R antag-1 inactive, OX1R antag-2 inactive and TAAR1 antag 50.5.
For Cc1nc2ccccc2n1CCc1ccccc1 the results were CHO parental Ca inactive, TAAR1 agonist inactive, OX1R antag-1 inactive, OX1R antag-2 inactive and TAAR1 antag inactive.
For COC(=O)c1c(C)nc2nonc2c1N the results were CHO parental Ca inactive, TAAR1 agonist inactive, OX1R antag-1 inactive, OX1R antag-2 65 and TAAR1 antag inactive.
For CC1CCC/C(=N\NC(=S)NCc2ccccc2)C1 (stereo not drawn) the results were CHO parental Ca inactive, TAAR1 agonist inactive, OX1R antag-1 inactive, OX1R antag-2 inactive and TAAR1 antag inactive.
Screening CCOC(=O)COc1ccccc1/C=N\NC(=O)c1cc2c(ccc3ccccc32)o1 returned TAAR1 agonist inactive and TAAR1 antag 49.
`CCc1ccc(OCC(=O)NNC(=S)NC(=O)C2CC2)c(Br)c1` gave TAAR1 agonist 40 and TAAR1 antag inactive.
Screening CCOP(=O)(c1ccccc1)c1nc(-c2ccccc2C)oc1N1CCCCC1 (stereo not drawn) returned CHO parental Ca inactive, TAAR1 agonist 60, OX1R antag-1 inactive, OX1R antag-2 inactive and TAAR1 antag inactive.
O=C(Nc1nc2ccccc2[nH]1)c1ccc(Br)o1 was read as CHO parental Ca inactive, TAAR1 agonist inactive, OX1R antag-1 inactive, OX1R antag-2 inactive and TAAR1 antag inactive.
COc1cc(/C=C2/S/C(=N/S(=O)(=O)Cc3ccccc3)NC2=O)c([N+](=O)[O-])cc1OC was read as CHO parental Ca inactive, TAAR1 agonist inactive, OX1R antag-1 inactive, OX1R antag-2 40.7 and TAAR1 antag inactive.
COc1ccc(CCNC(=O)Cc2ccc(OCc3ccccc3)c(OC)c2[N+](=O)[O-])cc1OCc1ccccc1 was read as CHO parental Ca 46, TAAR1 agonist inactive, OX1R antag-1 inactive, OX1R antag-2 inactive and TAAR1 antag inactive.
For O=C(Nc1ccc2cccnc2c1)c1ccc(Br)cc1 the results were CHO parental Ca inactive, TAAR1 agonist inactive, OX1R antag-1 inactive, OX1R antag-2 30 and TAAR1 antag inactive.
For CCOc1ccc(C(C)NC(=S)NCc2ccc(Cl)cc2)cc1 (stereo not drawn) the results were CHO parental Ca inactive, TAAR1 agonist 45, OX1R antag-1 inactive, OX1R antag-2 inactive and TAAR1 antag inactive.
Screening Cc1csc2c(N3CCN(C(=S)Nc4ccc(F)cc4F)CC3)ncnc12 returned CHO parental Ca 39, TAAR1 agonist inactive, OX1R antag-1 inactive, OX1R antag-2 inactive and TAAR1 antag inactive.
CN1CCN(C(=O)/C(=C/c2ccc([N+](=O)[O-])cc2)NC(=O)c2ccccc2)CC1 was read as CHO parental Ca inactive, TAAR1 agonist inactive, OX1R antag-1 inactive, OX1R antag-2 inactive and TAAR1 antag inactive.
Screening O=C(O)c1cccc(NC(=O)c2ccccc2)c1 returned TAAR1 agonist inactive and TAAR1 antag inactive.
